Series [1] deals with MCF7. Kind of series: Antiproliferative activity against human MCF7 cells assessed as reduction in cell growth incubated for 48 hrs by CCK8 assay. The class given is functional, cell-based. The following applies: MCF7, 48 h. Put shortly:
(§1)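 CCK-8 viability assay. Cells seeded at 4000/well in 10% FBS medium for 24 h, then given compound diluted from DMSO stocks into 2% FBS medium at 100, 50, 25, 12.5, 6.25 and 3.125 µM (0.1% DMSO final). After 48 h, CCK-8 was added (0.5 mg/mL) for 2 h at 37 °C and OD450 read. Triplicates; IC50 fitted from mean viability.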
(Formazan colour is commonly taken as a measure of viable cells.)

Series [2] deals with Ishikawa. Kind of series: Antiproliferative activity against human Ishikawa cells assessed as reduction in cell growth incubated for 48 hrs by CCK8 assay. Format: functional, cell-based. Put shortly:
as §1

Another series concerns MDA-MB-231. Kind of series: Antiproliferative activity against human MDA-MB-231 cells assessed as reduction in cell growth incubated for 48 hrs by CCK8 assay. Format: functional, cell-based. To be noted: MDA-MB-231, 48 h. In outline:
as §1

Series [3] in a line: Half life in rat plasma. The class given is ADME, cell-free.
Series [4] is described as follows: Half life in rat liver microsomes. The class given is ADME, Microsome.
A short description of series [5]: Intrinsic clearance in rat. Format: ADME.
Series [6] relates to MCF7. Kind of series: Downregulation of ERalpha expression in human MCF7 cells at 0.5 uM incubated for 24 hrs by Western blot assay. The class given is functional, cell-based. Put shortly: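 MCF-7 cells were kept in phenol red-free DMEM/F12 with 10% serum for 72 h before plating, then treated at 125, 250 and 500 nM for 24 h. Cells were lysed in RIPA buffer, protein was measured by BCA, and equal amounts were run on 10% SDS-PAGE and transferred to PVDF. ERα band intensity was normalized to GAPDH in each repeat.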

The test system of series [7] is MCF7. The series can be described thus: Potency index, ratio of raloxifene IC50 to test compound IC50 for human MCF7 cells assessed as reduction in cell growth incubated for 48 hrs by CCK8 assay. The class given is functional.
The test system of series [8] is Ishikawa. The series can be described thus: Potency index, ratio of raloxifene IC50 to test compound IC50 for human Ishikawa cells assessed as reduction in cell growth incubated for 48 hrs by CCK8 assay. Format: functional.
Series [9] has as its target T1, Estrogen receptor (Homo sapiens) (UniProt P03372).
T1 sequence (whole entry): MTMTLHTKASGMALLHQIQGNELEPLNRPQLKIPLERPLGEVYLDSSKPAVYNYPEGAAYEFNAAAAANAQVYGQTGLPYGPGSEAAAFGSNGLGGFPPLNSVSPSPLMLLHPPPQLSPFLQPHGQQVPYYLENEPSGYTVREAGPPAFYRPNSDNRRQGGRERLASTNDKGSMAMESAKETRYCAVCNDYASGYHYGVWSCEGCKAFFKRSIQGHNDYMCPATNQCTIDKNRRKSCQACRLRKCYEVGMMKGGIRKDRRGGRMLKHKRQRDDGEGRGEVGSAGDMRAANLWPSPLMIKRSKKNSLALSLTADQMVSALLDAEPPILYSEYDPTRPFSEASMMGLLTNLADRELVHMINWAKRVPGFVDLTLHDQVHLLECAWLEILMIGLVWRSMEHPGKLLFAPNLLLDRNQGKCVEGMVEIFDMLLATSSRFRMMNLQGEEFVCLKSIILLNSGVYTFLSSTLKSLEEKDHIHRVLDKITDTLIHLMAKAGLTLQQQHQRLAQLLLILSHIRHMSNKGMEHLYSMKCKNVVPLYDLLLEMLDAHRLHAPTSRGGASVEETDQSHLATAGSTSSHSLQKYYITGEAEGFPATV
The series can be described thus: Covalent antagonist activity at ERalpha in human MCF7 cells assessed as decrease in estradiol-induced TFF1 mRNA expression level at 0.25 to 10 uM measured after 24 hrs by RT-PCR analysis. The following applies: filed as antagonist, dose 0.25-10 µM. The class given is cell-based. In outline: (§2)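 MCF-7 cells stimulated with estradiol, then co-incubated 24 h with compound at 0.25, 0.5, 1 and 10 µM. RNA was reverse-transcribed and GREB1 or TFF1 measured by SYBR Green qPCR: 95 °C 10 min, then 40 cycles of 95 °C 5 s, 60 °C 60 s, 95 °C 15 s. Normalised to GAPDH, ΔΔCT method.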

The target of series [10] is T1, Estrogen receptor (Homo sapiens). The series can be described thus: Covalent antagonist activity at ERalpha in human MCF7 cells assessed as decrease in estradiol-induced GREB1 mRNA expression level at 0.25 to 10 uM measured after 24 hrs by RT-PCR analysis. The class given is cell-based. The following applies: filed as antagonist, dose 0.25-10 µM. Put shortly: as §2

For series [11] the target is unchanged. Kind of series: Covalent antagonist activity at ERalpha receptor in human ishikawa cells assessed as suppression of E2-stimulated PGR expression at 0.25 to 10 uM measured after 3 days by RT-PCR analysis. The class given is cell-based. To be noted: filed as antagonist, dose 0.25-10 µM, time 3.0 day. In outline:
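Ishikawa cells stimulated with E2 and exposed 3 days to compound at 0.25, 0.5, 1 and 10 µM. PGR mRNA quantified by SYBR Green real-time PCR, normalised to GAPDH, ΔΔCT method.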

pIC50: −log10 of the molar value. Active and inactive are the calls of the source.

One may read the pIC50 as the IC50 on a negative log10 scale, so that one unit is a factor of ten. In the case of `C=C(C)C(=O)N1CC(Oc2ccc(Oc3c(-c4ccc(F)cc4)sc4cc(O)ccc34)cc2)C1`, the pIC50 with MCF7 [1] is < 4.60; in the series with Ishikawa [2], 4.85; in the series with MDA-MB-231, < 4.30.

As to `C=CC(=O)NCCOc1ccc(Oc2c(-c3ccc(F)cc3)sc3cc(O)ccc23)cc1`, the figures for the pIC50 with MCF7 [1], with Ishikawa [2] and in the series with MDA-MB-231 were 4.64, < 4.60 and < 4.30, respectively.

Take `C=CC(=O)N1CC(Oc2ccc(Oc3c(-c4ccc(F)cc4)sc4cc(O)ccc34)cc2)C1`: the pIC50 is 4.63 in the series with MCF7 [1], 4.91 in the series on Ishikawa [2] and < 4.30 in the series with MDA-MB-231.

Regarding `O=C(/C=C/CNCCOc1ccc(Oc2c(-c3ccc(F)cc3)sc3cc(O)ccc23)cc1)N1CCCCC1`, the pIC50 with MCF7 [1] was 4.79; in the series on Ishikawa [2] it was 5.07; in the series with MDA-MB-231, < 4.30.

As a reminder, the half-life is the time needed for the level to fall by half in the phase considered. Higher therefore signals slow loss. For the molecule `CC(Cc1cccc(C(F)(F)F)c1)NCCOC(=O)c1ccccc1` (configuration not stated) [BENFLUOREX], the half-life in series [3] amounted to 28.3 min.

With `O=C(/C=C/CNCCOc1ccc(Oc2c(-c3ccc(F)cc3)sc3cc(O)ccc23)cc1)N1CCCC1`, the pIC50 in the series with MCF7 [1] is 5.12; in the series on Ishikawa [2], 4.95; in the series with MDA-MB-231 it was < 4.30.

As a reminder, the CLint scaled is the capacity of the preparation to metabolise the compound, expressed as a volume cleared per time. Low values mean slow turnover, high ones rapid turnover. The molecule `O=C(c1ccc(F)cc1)C1CCN(CCn2c(=O)[nH]c3ccccc3c2=O)CC1` [KETANSERIN] yielded a half-life in series [4] of 18.8 min. The intrinsic metabolic clearance (CLint scaled) in [5] was 132 mL/min/kg.

As to `O=C(/C=C/CNCCOc1ccc(Oc2c(-c3ccc(F)cc3)sc3cc(O)ccc23)cc1)N1CCOCC1`, the pIC50 with MCF7 [1] was 5.08; in the series on Ishikawa [2], 4.73; with MDA-MB-231, < 4.30.

As to `C/C=C/C(=O)N1CC(Oc2ccc(Oc3c(-c4ccc(F)cc4)sc4cc(O)ccc34)cc2)C1`, the negative-log IC50 (pIC50) is 4.55 in the series on MCF7 [1], 5.03 with Ishikawa [2] and < 4.30 with MDA-MB-231.

With `CN(C)C(=O)/C=C/CNCCOc1ccc(Oc2c(-c3ccc(F)cc3)sc3cc(O)ccc23)cc1`, the pIC50 was 4.86 in the series with MCF7 [1], 4.92 with Ishikawa [2] and < 4.30 in the series on MDA-MB-231.

Consider `C[C@]12CC[C@@H]3c4ccc(O)cc4C[C@@H](CCCCCCCCC[S+]([O-])CCCC(F)(F)C(F)(F)F)[C@H]3[C@@H]1CC[C@@H]2O` (some centres not stated), for which the inhibition result in the series with MCF7 [6] is “inactive”.

As to `CN(C)C(=O)/C=C/CN1CC(Oc2ccc(Oc3c(-c4ccc(F)cc4)sc4cc(O)ccc34)cc2)C1`, the pIC50 with MCF7 [1] was 4.65; in the series with Ishikawa [2] it was 4.95; with MDA-MB-231, < 4.30.

For `O=C(/C=C/CN1CC(Oc2ccc(Oc3c(-c4ccc(F)cc4)sc4cc(O)ccc34)cc2)C1)N1CCCC1`, the pIC50 in the series with MCF7 [1] was 5.07; in the series with Ishikawa [2] it was 5.04; in the series on MDA-MB-231, < 4.30. For the same molecule, the “Ratio IC50” value is 2 in the series on MCF7 [7] and 1.35 in the series on Ishikawa [8].

With `CC/C(=C(\c1ccccc1)c1ccc(OCCN(C)C)cc1)c1ccccc1` [TAMOXIFEN], the pIC50 is 4.78 with Ishikawa [2] and < 4.30 with MDA-MB-231.

As for `CNC(=O)/C=C/CN1CC(Oc2ccc(Oc3c(-c4ccc(F)cc4)sc4cc(O)ccc34)cc2)C1`, the pIC50 in the series on MCF7 [1] is < 4.60; with Ishikawa [2] it was < 4.60; in the series on MDA-MB-231, < 4.30.

Consider `O=C(c1ccc(OCCN2CCCCC2)cc1)c1c(-c2ccc(O)cc2)sc2cc(O)ccc12` [RALOXIFENE], for which the pIC50 is 4.70 with MCF7 [1], 4.91 in the series on Ishikawa [2] and < 4.30 in the series on MDA-MB-231.

In the case of `C/C=C/C(=O)NCCOc1ccc(Oc2c(-c3ccc(F)cc3)sc3cc(O)ccc23)cc1`, the pIC50 was 4.66 with MCF7 [1], 4.91 in the series with Ishikawa [2] and < 4.30 with MDA-MB-231.

Consider `O=C(CCCNCCOc1ccc(Oc2c(-c3ccc(F)cc3)sc3cc(O)ccc23)cc1)N1CCC1`, for which the results for the pIC50 in the series with MCF7 [1], in the series with Ishikawa [2] and with MDA-MB-231 were < 4.60, < 4.60 and < 4.30, respectively. For the same molecule, the inhibition entry in [9], in series [10] and in series [11] was “Active” in each case.

In the case of `CNC(=O)/C=C/CNCCOc1ccc(Oc2c(-c3ccc(F)cc3)sc3cc(O)ccc23)cc1`, the pIC50 with MCF7 [1] is 4.79; in the series on Ishikawa [2], 4.81; in the series on MDA-MB-231, < 4.30.

With `O=C(/C=C/CN1CC(Oc2ccc(Oc3c(-c4ccc(F)cc4)sc4cc(O)ccc34)cc2)C1)N1CCC1`, the figures for the pIC50 in the series on MCF7 [1], in the series with Ishikawa [2] and with MDA-MB-231 were < 4.60, 5.26 and < 4.30, respectively.

Consider `C=C(C)C(=O)NCCOc1ccc(Oc2c(-c3ccc(F)cc3)sc3cc(O)ccc23)cc1`, for which the pIC50 was < 4.60 in the series on MCF7 [1], < 4.60 with Ishikawa [2] and < 4.30 in the series with MDA-MB-231.

`O=C(/C=C/CN1CC(Oc2ccc(Oc3c(-c4ccc(F)cc4)sc4cc(O)ccc34)cc2)C1)N1CCOCC1`: the pIC50 in the series with MCF7 [1] is 5.05; in the series with Ishikawa [2] it was 5.01; with MDA-MB-231 it was < 4.30. Further, the entries for the “Ratio IC50” value with MCF7 [7] and with Ishikawa [8] were 2 and 1.26, respectively.

Values taken from ChEMBL document CHEMBL4837222, “Design and synthesis of novel benzothiophene analogs as selective estrogen receptor covalent antagonists against breast cancer” (Eur J Med Chem, 2021).
